Data taken from ChEMBL document CHEMBL1240433, “Design, synthesis, and antitubercular evaluation of novel series of 3-benzofuran-5-aryl-1-pyrazolyl-pyridylmethanone and 3-benzofuran-5-aryl-1-pyrazolylcarbonyl-4-oxo-naphthyridin analogs” (Eur J Med Chem, 2010).
Converted amounts (≈) assume the structure as drawn.

Experiments:
[1] = tested on: Mycobacterium tuberculosis; assay: Antitubercular activity against Mycobacterium tuberculosis ATCC 35801 infected in CD1 mouse lung at 25 mg/kg, iv after 6 weeks; format: functional
Method in brief: (§1)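 Female CD-1 mice, 6 weeks old, six per group, were infected intravenously via the caudal vein with 10^6 to 10^7 viable organisms. Dosing at 25 mg/kg intraperitoneally began 10 days after infection. Viable counts came from serial 10-fold dilutions on 7H10 agar after incubation at 37 °C in ambient air for up to 6 weeks, compared with vehicle-treated controls.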

[2] = tested on: Mycobacterium tuberculosis; assay: Antitubercular activity against Mycobacterium tuberculosis H37Rv after 6 weeks; format: functional
Method in brief: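 Lowenstein-Jensen slope assay. DMSO stocks of 250 and 10 µg/mL were each mixed 0.8 mL into 7.2 mL L.J. medium, then inspissated at 75-80 °C for 3 days. A loopful of culture was dispersed with glass beads in sterile water by vortexing for 2 min and streaked onto the slopes. DMSO-only and drug-free media served as controls. Bacterial counts were read after 6 weeks at 37 °C.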

[3] = tested on: Mycobacterium tuberculosis; assay: Antitubercular activity against Mycobacterium tuberculosis ATCC 35801 infected in CD1 mouse spleen at 25 mg/kg, iv after 6 weeks; format: functional; method in brief: as §1
Vero = assay: Cytotoxicity against african green monkey Vero after 72 hrs by MTT assay; format: cell-based; settings: Chlorocebus sabaeus
Method in brief: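 Mammalian Vero cells were used to determine IC50. The read-out was cellular reduction of MTT to a formazan product, measured with a non-radioactive cell proliferation kit.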

SMILES	log10cfu [1]	MIC [2]	log10cfu [3]	IC50 (Vero)
O=C(c1ccncc1)N1N=C(c2cc3ccccc3o2)CC1c1ccccc1O (stereo not given)	7.2	3.7 µg/mL (≈ 9.65 µM)	9.45	> 195 µM
O=C(c1ccncc1)N1N=C(c2cc3ccccc3o2)CC1c1ccco1 (stereo not given)	11.4	9.6 µg/mL (≈ 26.9 µM)	12.6	> 208 µM
CCn1cc(C(=O)N2N=C(c3cc4ccccc4o3)CC2c2ccccc2OC)c(=O)c2ccc(C)nc21 (stereo not given)	6.87	5.5 µg/mL (≈ 10.9 µM)	6.13	> 188 µM
COc1ccccc1C1CC(c2cc3ccccc3o2)=NN1C(=O)c1ccncc1 (stereo not given)	9.65	6.5 µg/mL (≈ 16.4 µM)	10.6	> 202 µM
CN(C)c1ccc(C2CC(c3cc4ccccc4o3)=NN2C(=O)c2ccncc2)cc1 (stereo not given)	14.4	9.2 µg/mL (≈ 22.4 µM)	15.8	> 211 µM
CCn1cc(C(=O)N2N=C(c3cc4ccccc4o3)CC2c2ccc(OC)cc2)c(=O)c2ccc(C)nc21 (stereo not given)	9.32	6.3 µg/mL (≈ 12.4 µM)	10.77	> 156 µM
NNC(=O)c1ccncc1 [ISONIAZID]	4.62	0.32 µg/mL (≈ 2.33 µM)	5.45	> 130 µM
O=C(c1ccncc1)N1N=C(c2cc3ccccc3o2)CC1c1ccc(O)cc1 (stereo not given)	7.46	4.5 µg/mL (≈ 11.7 µM)	8.2	> 200 µM
CCn1cc(C(=O)N2N=C(c3cc4ccccc4o3)CC2c2ccccc2C(=O)O)c(=O)c2ccc(C)nc21 (stereo not given)	5.12	4.5 µg/mL (≈ 8.64 µM)	6.16	> 196 µM
COc1ccc(C2CC(c3cc4ccccc4o3)=NN2C(=O)c2ccncc2)c(O)c1 (stereo not given)	6.98	3.3 µg/mL (≈ 7.98 µM)	6.52	> 191 µM
CCn1cc(C(=O)N2N=C(c3cc4ccccc4o3)CC2c2ccccc2Cl)c(=O)c2ccc(C)nc21 (stereo not given)	10.85	7.8 µg/mL (≈ 15.3 µM)	10.96	> 178 µM
CCn1cc(C(=O)N2N=C(c3cc4ccccc4o3)CC2c2cccc([N+](=O)[O-])c2)c(=O)c2ccc(C)nc21 (stereo not given)	2.65	2.3 µg/mL (≈ 4.41 µM)	3.25	> 164 µM
CO[C@H]1/C=C/O[C@@]2(C)Oc3c(C)c(O)c4c(O)c(c(/C=N/N5CCN(C)CC5)c(O)c4c3C2=O)NC(=O)/C(C)=C\C=C\[C@H](C)[C@H](O)[C@@H](C)[C@@H](O)[C@@H](C)[C@H](OC(C)=O)[C@@H]1C [RIFAMPIN]	3.21	0.6 µg/mL (≈ 0.729 µM)	3.98	> 74.5 µM
O=C(c1ccncc1)N1N=C(c2cc3ccccc3o2)CC1c1ccccc1 (stereo not given)	9.4	8.5 µg/mL (≈ 23.1 µM)	10.6	> 210 µM
CCn1cc(C(=O)N2N=C(c3cc4ccccc4o3)CC2c2ccc(N(C)C)cc2)c(=O)c2ccc(C)nc21 (stereo not given)	4.82	9.2 µg/mL (≈ 17.7 µM)	6.53	> 207 µM
O=C(c1ccncc1)N1N=C(c2cc3ccccc3o2)CC1c1ccccc1Cl (stereo not given)	12.5	10.6 µg/mL (≈ 26.4 µM)	12.2	> 211 µM
O=C(c1ccncc1)N1N=C(c2cc3ccccc3o2)CC1c1ccccc1[N+](=O)[O-] (stereo not given)	9.5	8.2 µg/mL (≈ 19.9 µM)	10.5	> 245 µM
CCn1cc(C(=O)N2N=C(c3cc4ccccc4o3)CC2c2ccccc2[N+](=O)[O-])c(=O)c2ccc(C)nc21 (stereo not given)	5.67	1.9 µg/mL (≈ 3.64 µM)	6.12	> 85.4 µM
CCn1cc(C(=O)N2N=C(c3cc4ccccc4o3)CC2c2ccc(OC)cc2O)c(=O)c2ccc(C)nc21 (stereo not given)	8.42	4.2 µg/mL (≈ 8.04 µM)	9.28	> 154 µM
COc1ccc(C2CC(c3cc4ccccc4o3)=NN2C(=O)c2ccncc2)cc1 (stereo not given)	8.6	6.8 µg/mL (≈ 17.1 µM)	9.24	> 200 µM
O=C(c1ccncc1)N1N=C(c2cc3ccccc3o2)CC1c1ccc(Cl)cc1 (stereo not given)	13.8	11.5 µg/mL (≈ 28.6 µM)	12.4	> 221 µM
O=C(O)c1ccccc1C1CC(c2cc3ccccc3o2)=NN1C(=O)c1ccncc1 (stereo not given)	6.24	2.2 µg/mL (≈ 5.35 µM)	5.42	> 171 µM
CCn1cc(C(=O)N2N=C(c3cc4ccccc4o3)CC2c2ccccc2)c(=O)c2ccc(C)nc21 (stereo not given)	12.23	9.8 µg/mL (≈ 20.6 µM)	12.98	> 210 µM
O=C(c1ccncc1)N1N=C(c2cc3ccccc3o2)CC1c1cccc([N+](=O)[O-])c1 (stereo not given)	10.8	7.5 µg/mL (≈ 18.2 µM)	11.6	> 240 µM
O=C(c1ccncc1)N1N=C(c2cc3ccccc3o2)CC1/C=C/c1ccccc1 (stereo not given)	10.8	8.6 µg/mL (≈ 21.9 µM)	11.6	> 212 µM
CCn1cc(C(=O)N2N=C(c3cc4ccccc4o3)CC2c2ccc(Cl)cc2)c(=O)c2ccc(C)nc21 (stereo not given)	11.52	8.3 µg/mL (≈ 16.2 µM)	12.12	> 160 µM
CCn1cc(C(=O)N2N=C(c3cc4ccccc4o3)CC2c2ccccc2O)c(=O)c2ccc(C)nc21 (stereo not given)	4.11	1.2 µg/mL (≈ 2.44 µM)	5.36	> 158 µM
CCn1cc(C(=O)N2N=C(c3cc4ccccc4o3)CC2c2ccco2)c(=O)c2ccc(C)nc21 (stereo not given)	9.66	7.5 µg/mL (≈ 16.1 µM)	10.52	> 186 µM
CCn1cc(C(=O)N2N=C(c3cc4ccccc4o3)CC2/C=C/c2ccccc2)c(=O)c2ccc(C)nc21 (stereo not given)	4.61	5.5 µg/mL (≈ 10.9 µM)	6.32	> 169 µM
CCn1cc(C(=O)N2N=C(c3cc4ccccc4o3)CC2c2ccc(O)cc2)c(=O)c2ccc(C)nc21 (stereo not given)	5.49	3.2 µg/mL (≈ 6.5 µM)	7.21	> 148 µM
